Measured values from different studies.
Cell line: CCRF-CEM
Effect on: cell growth or viability

SMILES	assay	conditions	endpoint	value
O=C1C(=Cc2ccc(F)c(F)c2)CN(C(=O)C(Cl)Cl)CC1=Cc1ccc(F)c(F)c1	imaging	24 h	CC50	99.3 nM
COc1ccc(-c2cn(-c3cc(=O)oc4ccc(Br)cc34)nn2)cc1	–	48 h	CC50	9800 nM
COc1cccc(Oc2ccccc2NC(=O)CNC(=O)c2cccc3ccccc23)c1	SRB	48 h	GI50	363 nM
O=C1C(=Cc2ccc(Cl)c(Cl)c2)CN(C(=O)C(Cl)Cl)CC1=Cc1ccc(Cl)c(Cl)c1	imaging	24 h	CC50	93.2 nM
COc1ccc(C(=O)/C=C/c2ccc3ccccc3c2)cc1S(N)(=O)=O	SRB	48 h	GI50	2600 nM
COc1cc(-c2cn(-c3cc(=O)oc4ccc(Cl)cc34)nn2)cc(OC)c1OC	–	48 h	CC50	37200 nM
COc1ccc(C(=O)/C=C/c2cccc(Cl)c2Cl)cc1S(N)(=O)=O	SRB	10 µM	inhibition	99%
O=C(CN1C(=O)SC(=Cc2ccccn2)C1=O)Nc1nc2ccccc2s1	MTT	48 h	CC50	11900 nM
